From ChEMBL document CHEMBL1938352, “Discovery of potent and liver-targeted stearoyl-CoA desaturase (SCD) inhibitors in a bispyrrolidine series” (Bioorg Med Chem Lett, 2012)

Assays:
[1] = system: Mus musculus; experiment: Antidiabetic activity in C57BL/6 mouse LPD model assessed as reduction in liver SCD activity at 4.9 uM liver concentration dosed at 2 mg/kg, po measured 3 hrs post dosing; assay type: functional; settings: C57BL6, 3 h
[2] = system: Mus musculus; experiment: Antidiabetic activity in C57BL/6 mouse LPD model assessed as reduction in liver SCD activity at 1.6 uM liver concentration dosed at 0.4 mg/kg, po measured 3 hrs post dosing; assay type: functional; settings: C57BL6, 3 h
[3] = Drug level in plasma of C57BL/6 mouse at 10 mg/kg, po measured 6 hrs post dosing; assay type: ADME, organism-based, C57BL6; parameters: dose 10 mg/kg, route oral; settings: read-out: Drug uptake
Summary of the method: (§1)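 Tissue distribution was measured in mice given 10 mg/kg PO, n = 2. Liver, plasma and Harderian gland drug concentrations were measured 6 h post dose. Liver/plasma and liver/Harderian ratios were taken from these concentrations.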

[4] = Ratio of drug uptake in liver to plasma of C57BL/6 mouse at 10 mg/kg, po measured 6 hrs post dosing; assay type: ADME, organism-based, C57BL6; parameters: dose 10 mg/kg, route oral; summary of the method: as §1
[5] = system: Mus musculus; experiment: Antidiabetic activity in po dosed C57BL/6 mouse LPD model assessed as reduction in liver SCD activity measured 3 hrs post dosing; settings: C57BL6, Liver
[6] = biological target: T1, Acyl-CoA desaturase 1 (Rattus norvegicus, UniProt P07308); experiment: Inhibition of SCD-1 activity in rat liver microsomes assessed as reduction in [1-14C] stearoyl CoA desaturation by scintillation counting; parameters: species or system Microsome
T1 sequence (P07308 whole entry): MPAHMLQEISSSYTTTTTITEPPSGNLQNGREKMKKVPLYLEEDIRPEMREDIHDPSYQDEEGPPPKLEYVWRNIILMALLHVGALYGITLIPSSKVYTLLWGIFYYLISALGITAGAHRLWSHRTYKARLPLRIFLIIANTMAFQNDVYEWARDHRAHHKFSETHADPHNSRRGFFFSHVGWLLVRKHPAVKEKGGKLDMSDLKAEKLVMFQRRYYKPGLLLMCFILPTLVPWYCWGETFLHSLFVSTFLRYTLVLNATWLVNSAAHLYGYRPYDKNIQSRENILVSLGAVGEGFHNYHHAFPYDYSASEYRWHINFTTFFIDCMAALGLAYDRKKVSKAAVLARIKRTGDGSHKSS
Summary of the method: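 The enzymatic assay used SCD-induced rat liver microsomes. IC50 values are the average of at least two independent titrations.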

[7] = biological target: T2, Stearoyl-CoA desaturase (Homo sapiens, UniProt O00767); experiment: Inhibition of SCD-1 activity in organic anion transporting polypeptides-deficient human HepG2 cells assessed as reduction in [1-14C] stearoyl CoA desaturation by scintillation counting; assay type: cell-based
T2 sequence (O00767 whole entry): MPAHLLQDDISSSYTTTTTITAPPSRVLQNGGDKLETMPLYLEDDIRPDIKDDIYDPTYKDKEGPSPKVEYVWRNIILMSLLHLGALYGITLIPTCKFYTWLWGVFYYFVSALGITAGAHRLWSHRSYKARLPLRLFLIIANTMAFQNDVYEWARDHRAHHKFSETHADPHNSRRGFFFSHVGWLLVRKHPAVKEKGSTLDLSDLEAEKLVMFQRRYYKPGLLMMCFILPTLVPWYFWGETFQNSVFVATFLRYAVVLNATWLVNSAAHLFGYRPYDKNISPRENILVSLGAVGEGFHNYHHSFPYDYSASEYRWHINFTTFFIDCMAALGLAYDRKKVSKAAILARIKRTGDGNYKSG
Summary of the method: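 The whole-cell assay used human hepatocellular carcinoma HepG2 cells, which lack active OATPs. IC50 values are the average of at least two independent titrations.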

[8] = biological target: T1, Acyl-CoA desaturase 1; experiment: Inhibition of SCD-1 activity in rat hepatocytes expressing organic anion transporting polypeptides assessed as reduction in [1-14C] stearoyl CoA desaturation by scintillation counting; assay type: cell-based, Hepatocyte
Summary of the method: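 The cellular assay used rat hepatocytes with functional OATPs to assess active transport. IC50 values are the average of at least two independent titrations.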

[9] = system: HepG2; experiment: Ratio of IC50 for SCD-1 activity in organic anion transporting polypeptides-deficient human HepG2 cells to IC50 for SCD-1 activity in rat hepatocytes expressing organic anion transporting polypeptides; assay type: cell-based
Summary of the method: (§2)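 The fold shift is the ratio of IC50 values between two assays: rat liver microsomal enzyme, HepG2 whole cell, and OATP-containing rat hepatocytes. Each IC50 is the average of at least two independent titrations.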

[10] = biological target: T3, Acyl-CoA desaturase 1 (Rattus norvegicus) (UniProt P07308); experiment: Ratio of IC50 for SCD-1 activity in rat hepatocytes expressing organic anion transporting polypeptides to IC50 for SCD-1 activity in rat liver microsomes; settings: Hepatocyte, Microsome; summary of the method: as §2
T3 sequence (whole entry): T1 sequence (P07308 whole entry)

[11] = biological target: Acyl-CoA (8-3)-desaturase (Homo sapiens, UniProt O60427); experiment: Inhibition of human delta-5 desaturase activity in human HepG2 cells using [1-14C]-stearic acid tracer; assay type: cell-based
[12] = biological target: T4, Acyl-CoA 6-desaturase (Homo sapiens, UniProt O95864); experiment: Inhibition of human delta-6 desaturase activity in human HepG2 cells using [1-14C]-stearic acid tracer; assay type: cell-based
T4 sequence (O95864 whole entry): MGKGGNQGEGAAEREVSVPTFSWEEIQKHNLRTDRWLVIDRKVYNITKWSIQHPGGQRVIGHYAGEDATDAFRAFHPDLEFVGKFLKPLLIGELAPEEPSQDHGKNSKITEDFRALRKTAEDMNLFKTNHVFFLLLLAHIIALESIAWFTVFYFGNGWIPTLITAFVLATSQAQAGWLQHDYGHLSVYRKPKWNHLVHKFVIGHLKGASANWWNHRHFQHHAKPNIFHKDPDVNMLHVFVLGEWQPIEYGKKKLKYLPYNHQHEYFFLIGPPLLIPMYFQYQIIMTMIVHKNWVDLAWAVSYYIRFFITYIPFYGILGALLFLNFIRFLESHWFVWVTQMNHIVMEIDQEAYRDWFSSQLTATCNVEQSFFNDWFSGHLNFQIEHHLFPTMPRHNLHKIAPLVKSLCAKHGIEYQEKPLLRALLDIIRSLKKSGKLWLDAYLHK

[13] = AUC (0 to 6 hrs) in C57BL/6 mouse at 10 mg/kg, po; assay type: ADME, organism-based, C57BL6; parameters: time < 6 hr, dose 10 mg/kg, route oral; settings: plasma
Summary of the method: (§3)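 C57BL6 mice were dosed orally at 10 mg/kg. Drug exposure was measured over 0–6 h to give AUC_0–6h, and oral bioavailability (F) was also determined.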

[14] = Oral bioavailability in C57BL/6 mouse at 10 mg/kg; assay type: ADME, organism-based, C57BL6; settings: in vivo; summary of the method: as §3
[15] = system: Mus musculus; experiment: Antidiabetic activity in C57BL/6 mouse LPD model assessed as reduction in liver SCD activity at 14.8 uM liver concentration dosed at 10 mg/kg, po measured 3 hrs post dosing; assay type: functional; settings: C57BL6, 3 h
[16] = Drug level in liver of C57BL/6 mouse at 10 mg/kg, po measured 6 hrs post dosing; assay type: ADME, organism-based, C57BL6; parameters: dose 10 mg/kg, route oral; settings: read-out: Drug uptake; summary of the method: as §1
[17] = biological target: T5, Acyl-CoA desaturase 1 (Mus musculus, UniProt P13516); experiment: Inhibition of mouse SCD-1
T5 sequence (P13516 whole entry): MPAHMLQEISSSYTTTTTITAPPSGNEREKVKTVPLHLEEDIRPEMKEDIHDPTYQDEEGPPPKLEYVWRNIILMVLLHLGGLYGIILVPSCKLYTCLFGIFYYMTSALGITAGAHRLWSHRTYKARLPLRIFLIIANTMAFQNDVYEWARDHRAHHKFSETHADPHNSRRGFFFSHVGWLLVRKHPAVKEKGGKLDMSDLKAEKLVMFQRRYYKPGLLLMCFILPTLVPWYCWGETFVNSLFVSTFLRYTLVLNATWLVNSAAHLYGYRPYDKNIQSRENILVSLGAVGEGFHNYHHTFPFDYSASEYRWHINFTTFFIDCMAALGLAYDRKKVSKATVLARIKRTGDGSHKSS

[18] = biological target: T6, Stearoyl-CoA desaturase 5 (Homo sapiens, UniProt Q86SK9); experiment: Inhibition of human SCD-5
T6 sequence (Q86SK9 whole entry): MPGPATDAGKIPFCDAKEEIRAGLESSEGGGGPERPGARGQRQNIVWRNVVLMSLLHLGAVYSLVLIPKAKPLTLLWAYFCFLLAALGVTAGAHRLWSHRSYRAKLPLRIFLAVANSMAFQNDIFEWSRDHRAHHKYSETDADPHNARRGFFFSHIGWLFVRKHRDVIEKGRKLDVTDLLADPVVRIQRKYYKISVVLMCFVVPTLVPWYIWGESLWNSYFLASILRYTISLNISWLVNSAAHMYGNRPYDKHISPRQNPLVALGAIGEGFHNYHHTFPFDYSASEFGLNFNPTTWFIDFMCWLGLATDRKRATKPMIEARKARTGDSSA

[19] = Drug level in harderian gland of C57BL/6 mouse at 10 mg/kg, po measured 6 hrs post dosing; assay type: ADME, organism-based, C57BL6; parameters: dose 10 mg/kg, route oral; settings: read-out: Drug uptake; summary of the method: as §1
[20] = system: Mus musculus; experiment: Antidiabetic activity in C57BL/6 mouse LPD model assessed as reduction in liver SCD activity at 7.7 uM liver concentration dosed at 2 mg/kg, po measured 3 hrs post dosing; assay type: functional; settings: C57BL6, 3 h
[21] = system: Mus musculus; experiment: Ratio of drug uptake in liver to harderian gland of C57BL/6 mouse at 10 mg/kg, po measured 6 hrs post dosing; settings: in vivo

Sequence of Acyl-CoA (8-3)-desaturase (O60427 whole entry): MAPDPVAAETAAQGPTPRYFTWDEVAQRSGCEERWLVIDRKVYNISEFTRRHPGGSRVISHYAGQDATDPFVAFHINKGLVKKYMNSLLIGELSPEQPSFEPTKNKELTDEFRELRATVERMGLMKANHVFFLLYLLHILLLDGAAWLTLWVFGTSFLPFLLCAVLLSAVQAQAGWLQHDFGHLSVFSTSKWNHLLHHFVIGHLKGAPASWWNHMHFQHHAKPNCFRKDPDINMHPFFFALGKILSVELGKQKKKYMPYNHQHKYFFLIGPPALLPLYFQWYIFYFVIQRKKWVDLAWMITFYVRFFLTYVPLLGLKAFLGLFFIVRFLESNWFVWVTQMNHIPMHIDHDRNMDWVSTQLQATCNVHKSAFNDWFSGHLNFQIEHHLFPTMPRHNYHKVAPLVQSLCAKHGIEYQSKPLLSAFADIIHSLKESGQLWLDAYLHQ

Structure (SMILES)	IC50 [6] [nM]	IC50 [7] [nM]	IC50 [8] [nM]	further results
O=C(O)Cn1nnc(-c2cc(N3CCC(Oc4cc(F)ccc4Br)CC3)no2)n1 [MK-8245]				inhibition in vivo at 2 mg/kg [1]: 89%; inhibition in vivo at 0.4 mg/kg [2]: 49%; concentration at 6 h [3]: 30 nM; Kp at 6 h [4]: 90; ED50 [5]: 1 mg/kg
O=C(O)Cn1nnc(-c2cnc(N3CC4(CCN(c5cc(F)ccc5Cl)CC4)C3)s2)n1	128	> 100000	506	
O=C(O)Cn1nnc(-c2cnc(N3CC4CN(c5cc(F)ccc5Cl)CC4C3)s2)n1 (stereo not drawn)	34	15400	233	
O=C(O)Cn1nnc(-c2cnc(N3CCC4(CC3)CN(c3cc(F)ccc3Cl)C4)s2)n1	36	> 100000	438	
O=C(O)Cn1nnc(-c2cnc(N3C[C@@H]4C[C@H]3CN4c3cc(F)ccc3Cl)s2)n1	29	9140	176	
O=C(O)Cn1nnc(-c2cc(N3CC4CN(c5cc(F)ccc5Cl)CC4C3)no2)n1 (stereo not drawn)	24	9900	198	Ratio IC50 [9]: 50; Ratio IC50 [10]: 8; IC50 [11]: > 80000 nM; IC50 [12]: > 80000 nM; AUC(0-t) at 6 h [13]: 2.1 µM·h; bioavailability [14]: 24%; inhibition in vivo at 10 mg/kg [15]: 72%; concentration at 6 h [16]: 2700 nM; IC50 [17]: 18 nM; IC50 [18]: 242 nM
O=C(O)Cn1nnc(-c2nnc(N3CC4CN(c5cc(F)ccc5Cl)CC4C3)s2)n1 (stereo not drawn)	59	> 10000	300	
O=C(O)Cn1nnc(-c2cnc(N3CCN(c4cc(F)ccc4Cl)CC3)s2)n1	28	4200	134	AUC(0-t) at 6 h [13]: 0.7 µM·h; bioavailability [14]: 15%; concentration at 6 h [16]: 9300 nM; concentration at 6 h [3]: 220 nM; concentration at 6 h [19]: 50 nM; Kp at 6 h [4]: 40; IC50 [17]: 21 nM; inhibition in vivo at 2 mg/kg [20]: 61%; Ratio [21]: 180
O=C(O)Cn1nnc(-c2cnc(N3CC4(C3)CN(c3cc(F)ccc3Cl)C4)s2)n1	43	50900	103	
